Reference: ChEMBL document CHEMBL3259690, “Synthesis, structure-activity relationships, and biological studies of chromenochalcones as potential antileishmanial agents” (J Med Chem, 2014)
pIC50: −log10 of the molar value.

Tests used:
[1] = test system: J774.A1; experiment: Induction of nitric oxide production in mouse J774A1 cells infected with Leishmania donovani after 24 hrs by Griess reagent based spectrophotometric analysis relative to control; assay type: functional
Method in brief: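 Infected J774A.1 macrophages (1 × 10⁶/mL) incubated with compound for 24 h; LPS 10 μg/mL as stimulant. Supernatant mixed 1:1 with Griess reagent at room temperature, absorbance at 540 nm, nitrite reported in μM. Normal, infected-untreated and infected-treated cells compared. Two independent experiments, mean ± SD; Student's t test against infected control.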

[2] = test system: Leishmania donovani; experiment: Induction of apoptosis in Leishmania donovani MHOM/IN/80/Dd8 promastigotes assessed as drop in mitochondrial membrane potential at 0.78 uM after 72 hrs by JC-1 dye based flow cytometry (reference value: 5.87%); assay type: functional
[3] = test system: Leishmania donovani; experiment: Induction of apoptosis in Leishmania donovani MHOM/IN/80/Dd8 promastigotes assessed as drop in mitochondrial membrane potential at 0.78 uM after 12 hrs by JC-1 dye based flow cytometry (reference value: 5.87%); assay type: functional
[4] = Apparent oral clearance in Syrian golden hamster at 100 mg/kg, po administered via gavage as single dose by HPLC-UV analysis; assay type: ADME, organism-based, Mesocricetus auratus; parameters: dose 100 mg/kg, route oral; conditions: in vivo
Method in brief: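 Male Syrian golden hamsters (100 ± 15 g) given a single oral dose of 100 mg/kg. Plasma stored at −70 °C and assayed by HPLC-UV. Concentration–time profiles analysed non-compartmentally; values mean ± SD.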

[5] = Cytotoxicity against African green monkey Vero cells after 72 hrs by MTT assay; assay type: cell-based; conditions: chlorocebus sabaeus
Method in brief: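 Vero cells at 1 × 10⁵/mL exposed to seven concentrations from 400 μM at 37 °C, 5% CO₂, for 72 h. MTT (5 mg/mL) added for 2 h at 37 °C, formazan dissolved in DMSO, absorbance read at 544 nm. CC₅₀ estimated by the Huber and Koella method; at least duplicate measurements.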

[6] = Half life in syrian golden hamster liver S9 fraction at 10 uM in presence of NADPH; assay type: ADME, subcellular, Mesocricetus auratus
Method in brief: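 Hamster liver S9 (2 mg/mL protein), 50 mM Tris, 20 mM MgCl₂, 2 mM NADPH preincubated 10 min, then compound added at 10 μM final (1% organic) at 37 °C in triplicate. Sampled 0−60 min; no-NADPH control sampled at 0, 15, 30 and 60 min. Quenched with ice-cold methanol, extracted by LLE. Data as % parent remaining versus 0 min; testosterone as positive control.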

[7] = test system: Leishmania donovani; experiment: Induction of apoptosis in Leishmania donovani MHOM/IN/80/Dd8 promastigotes assessed as drop in mitochondrial membrane potential at 0.78 uM after 24 hrs by JC-1 dye based flow cytometry (reference value: 5.87%); assay type: functional
[8] = test system: Leishmania donovani; experiment: Antileishmanial activity against intracellular amastigote form of Leishmania donovani MHOM/IN/80/Dd8 expressing luciferase gene infected in mouse J774A1 cells after 72 hrs by luminescence analysis; assay type: functional, organism-based; conditions: MHOM/IN/80/Dd8, J774.A1, 72 h
Method in brief: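 J774A.1 macrophages (4 × 10⁴/mL, RPMI-1640 + 10% HIFBS, 37 °C, 5% CO₂), after 24 h infected with stationary-phase luciferase promastigotes (4 × 10⁵/mL). Free parasites washed off after 24 h. Compound added at up to 7 dilutions from 40 μM for 72 h. Luminescence read after Steady Glo in PBS. IC₅₀ from four-parameter Hill fit; at least duplicate measurements.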

[9] = test system: Leishmania donovani; experiment: Induction of early apoptosis in Leishmania donovani MHOM/IN/80/Dd8 promastigotes at 0.78 uM after 6 hrs by Annexin V-FITC/propidium iodide staining based flow cytometry (reference value: 13.70%); assay type: functional
[10] = test system: Leishmania donovani; experiment: Induction of early apoptosis in Leishmania donovani MHOM/IN/80/Dd8 promastigotes at 0.78 uM after 48 hrs by Annexin V-FITC/propidium iodide staining based flow cytometry (reference value: 13.70%); assay type: functional
[11] = test system: Leishmania donovani; experiment: Antileishmanial activity against Leishmania donovani MHOM/IN/80/Dd8 amastigotes infected in syrian golden hamster assessed as decrease in parasite count in spleen at 50 mg/kg/day, po for 5 days measured on day 7 after last dose administration by giemsa staining; assay type: functional; conditions: MHOM/IN/80/Dd8, Spleen
Method in brief: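 Golden hamsters of either sex infected intracardially with 1 × 10⁷ L. donovani Dd8 amastigotes. After 15−20 days, pretreatment spleen biopsy; animals with +1 grade infection (5−10 amastigotes/100 spleen cell nuclei) used, 5−6 per compound. Aqueous suspensions dosed IP or PO for 5−10 consecutive days starting 2 days after biopsy. Splenic biopsies on day 7 and 28 after last dose, Giemsa counts; PI = 100 − [(ANAT×100)/(INAT×TIUC)].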

[12] = test system: Leishmania donovani; experiment: Induction of early apoptosis in Leishmania donovani MHOM/IN/80/Dd8 promastigotes at 0.78 uM after 12 hrs by Annexin V-FITC/propidium iodide staining based flow cytometry (reference value: 13.70%); assay type: functional
[13] = test system: J774.A1; experiment: Decrease in IL-10 production in mouse J774A1 cells infected with Leishmania donovani at IC50 concentration after 24 hrs by sandwich ELISA relative to control; assay type: functional
Method in brief: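 J774A.1 macrophages (1 × 10⁶) infected with Leishmania at 1:10, treated in 6-well plates at the compound's IC₅₀ concentration, 37 °C, CO₂. Supernatants from normal, infected-untreated and infected-treated cells collected after 24 h. IL-12, TNF-α, IL-10 and TGF-β measured by sandwich ELISA at 450 nm, in pg/mL. Two independent experiments in duplicate, mean ± SD; Student's t test against infected control.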

SMILES: CC(C)=CCCC1(C)C=Cc2c(ccc(C(=O)/C=C/c3cccnc3)c2O)O1 (stereo not drawn)
- fold change (FC) [1]: 6.3
- Activity [2]: 69.59%
- Activity [3]: 17.46%
- CL/F [4]: 464 mL/min/kg
- CC50 at 72 h [5]: 40.7 µM
- half-life at 10 µM [6]: 37.8 min
- Activity [7]: 31.88%
- pIC50 [8]: 5.27
- Activity [9]: 27.04%
- Activity [10]: 37.62%
- inhibition in vivo at 50 mg/kg/day [11]: 49%
- Activity [12]: 28.93%
- fold change (FC) [13]: 7.11
